# Laboratory results from ChEMBL document CHEMBL1132232, “7alpha-Iodo and 7alpha-fluoro steroids as androgen receptor-mediated imaging agents” (J Med Chem, 1999).
# What was measured:
# Rattus norvegicus [1] = assay: Distribution of tissue Radioactivity following Intravenous injection into castrated male rat kidney at 4 hours time; assay type: ADME, organism-based; settings: in vivo
# How it was run: (§1)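 Male Sprague–Dawley rats, about 250 g, were castrated and injected the next day via the tail vein with 5.4 μCi (2.4 pmol) of 125I tracer in ethanol/saline (1:4). There were 5–6 rats per group. At 0.5, 1, 2 or 4 h, rats were ether-anesthetized and killed by exsanguination. Tissues were dissected, weighed and counted, giving % injected dose/g and prostate/blood ratios.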
# Rattus norvegicus [2] = assay: Distribution of tissue Radioactivity following subcutaneous injection of […] of 5-alpha-DHT 15 min before the administration of the [125I]- tracer castrated male rat fat at 1 hour time; assay type: ADME, organism-based, Adipose tissue; settings: in vivo, sc
# How it was run: (§2)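 Castrated male Sprague–Dawley rats, about 250 g, received 5α-DHT subcutaneously in propylene glycol/saline (3:2) 15 min before a tail-vein 125I tracer (5.4 μCi, 2.4 pmol, in ethanol/saline 1:4). There were 5–6 rats per group. At 1 h, rats were ether-anesthetized and exsanguinated. Tissues were weighed and counted as % injected dose/g, plus the prostate/blood ratio.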
# Rattus norvegicus [3] = assay: Distribution of tissue Radioactivity following subcutaneous injection of […] of 5-alpha-DHT 15 min before the administration of the [125I]- tracer castrated male rat blood at 1 hour time; assay type: ADME, organism-based; settings: in vivo, sc; how it was run: as §2
# Rattus norvegicus [4] = assay: Distribution of tissue Radioactivity following subcutaneous injection of […] of 5-alpha-DHT 15 min before the administration of the [125I]- tracer castrated male rat liver at 1 hour time; assay type: ADME, organism-based; settings: in vivo, sc; how it was run: as §2
# Rattus norvegicus [5] = assay: Distribution of tissue Radioactivity following subcutaneous injection of […] of 5-alpha-DHT 15 min before the administration of the [125I]- tracer castrated male rat muscle at 1 hour time; assay type: ADME, organism-based; settings: in vivo, sc; how it was run: as §2
# Rattus norvegicus [6] = assay: Distribution of tissue Radioactivity following Intravenous injection into castrated male rat muscle at 4 hours time; assay type: ADME, organism-based; settings: in vivo; how it was run: as §1
# Rattus norvegicus [7] = assay: Distribution of tissue Radioactivity following Intravenous injection into castrated male rat fat at 2 hours time; assay type: ADME, organism-based, Adipose tissue; settings: in vivo; how it was run: as §1
# Rattus norvegicus [8] = assay: Distribution of tissue Radioactivity following Intravenous injection into castrated male rat prostate/blood at 0.5 hours time; assay type: ADME, organism-based; settings: in vivo; how it was run: as §1
# Rattus norvegicus [9] = assay: Distribution of tissue Radioactivity following subcutaneous injection of […] of 5-alpha-DHT 15 min before the administration of the [125I]- tracer castrated male rat prostate/blood at 1 hour time; assay type: ADME, organism-based; settings: in vivo, sc; how it was run: as §2
# Rattus norvegicus [10] = assay: Distribution of tissue Radioactivity following Intravenous injection into castrated male rat kidney at 0.5 hours time; assay type: ADME, organism-based; settings: in vivo; how it was run: as §1
# Rattus norvegicus [11] = assay: Distribution of tissue Radioactivity following Intravenous injection into castrated male rat lung at 0.5 hours time; assay type: ADME, organism-based; settings: in vivo; how it was run: as §1
# Rattus norvegicus [12] = assay: Distribution of tissue Radioactivity following subcutaneous injection of […] of 5-alpha-DHT 15 min before the administration of the [125I]- tracer castrated male rat lung at 1 hour time; assay type: ADME, organism-based; settings: in vivo, sc; how it was run: as §2
# Rattus norvegicus [13] = assay: Distribution of tissue Radioactivity following Intravenous injection into castrated male rat muscle at 2 hours time; assay type: ADME, organism-based; settings: in vivo; how it was run: as §1
# Rattus norvegicus [14] = assay: Distribution of tissue Radioactivity following Intravenous injection into castrated male rat lung at 1 hour time; assay type: ADME, organism-based; settings: in vivo; how it was run: as §1
# Rattus norvegicus [15] = assay: Distribution of tissue Radioactivity following Intravenous injection into castrated male rat prostate/blood at 1 hours time; assay type: ADME, organism-based; settings: other tissue; how it was run: as §1
# Rattus norvegicus [16] = assay: Distribution of tissue Radioactivity following Intravenous injection into castrated male rat blood at 1 hour time; assay type: ADME, organism-based; settings: in vivo; how it was run: as §1
# Rattus norvegicus [17] = assay: Distribution of tissue Radioactivity following subcutaneous injection of […] of 5-alpha-DHT 15 min before the administration of the [125I]- tracer castrated male rat kidney at 1 hour time; assay type: ADME, organism-based; settings: in vivo, sc; how it was run: as §2
# Rattus norvegicus [18] = assay: Distribution of tissue Radioactivity following Intravenous injection into castrated male rat lung at 4 hours time; assay type: ADME, organism-based; settings: in vivo; how it was run: as §1
# Rattus norvegicus [19] = assay: Distribution of tissue Radioactivity following Intravenous injection into castrated male rat thyroid at 0.5 hours time; assay type: ADME, organism-based, Thyroid gland; settings: in vivo; how it was run: as §1
# Rattus norvegicus [20] = assay: Distribution of tissue Radioactivity following Intravenous injection into castrated male rat spleen at 1 hour time; assay type: ADME, organism-based; settings: in vivo; how it was run: as §1
# Rattus norvegicus [21] = assay: Distribution of tissue Radioactivity following Intravenous injection into castrated male rat prostate at 0.5 hours time; assay type: ADME, organism-based, Prostate gland; settings: in vivo; how it was run: as §1
# Rattus norvegicus [22] = assay: Distribution of tissue Radioactivity following Intravenous injection into castrated male rat fat at 1 hour time; assay type: ADME, organism-based, Adipose tissue; settings: in vivo; how it was run: as §1
# Rattus norvegicus [23] = assay: Distribution of tissue Radioactivity following Intravenous injection into castrated male rat lung at 2 hours time; assay type: ADME, organism-based; settings: in vivo; how it was run: as §1
# Rattus norvegicus [24] = assay: Distribution of tissue Radioactivity following Intravenous injection into castrated male rat thyroid at 1 hour time; assay type: ADME, organism-based, Thyroid gland; settings: in vivo; how it was run: as §1
# Rattus norvegicus [25] = assay: Distribution of tissue Radioactivity following Intravenous injection into castrated male rat prostate at 2 hours time; assay type: ADME, organism-based, Prostate gland; settings: in vivo; how it was run: as §1
compound,measurement,setting,value
C[C@]12CCC(=O)CC1C[C@@H](I)[C@@H]1[C@@H]2CC[C@@]2(C)[C@H]1CC[C@]2(C)O (stereo not given in full),Biodistribution,Rattus norvegicus [1],0.23%
same,Biodistribution,Rattus norvegicus [2],0.29%
same,Dose/g,Rattus norvegicus [3],0.35%
same,Dose/g,Rattus norvegicus [4],0.36%
same,Biodistribution,Rattus norvegicus [5],0.08%
same,Biodistribution,Rattus norvegicus [6],0.07%
same,Dose/g,Rattus norvegicus [7],0.2%
same,Dose/g,Rattus norvegicus [8],0.7%
same,Dose/g,Rattus norvegicus [9],0.66%
same,Biodistribution,Rattus norvegicus [10],0.26%
same,Dose/g,Rattus norvegicus [11],0.22%
same,Dose/g,Rattus norvegicus [12],0.28%
same,Dose/g,Rattus norvegicus [13],0.07%
same,Biodistribution,Rattus norvegicus [14],0.24%
same,Biodistribution,Rattus norvegicus [15],1.17%
same,Biodistribution,Rattus norvegicus [16],0.33%
same,Biodistribution,Rattus norvegicus [17],0.3%
same,Dose/g,Rattus norvegicus [18],0.28%
same,Biodistribution,Rattus norvegicus [19],1.58%
same,Biodistribution,Rattus norvegicus [20],0.16%
same,Biodistribution,Rattus norvegicus [21],0.21%
same,Dose/g,Rattus norvegicus [22],0.25%
same,Biodistribution,Rattus norvegicus [23],0.24%
same,Dose/g,Rattus norvegicus [24],4.07%
same,Dose/g,Rattus norvegicus [25],0.44%
